From ChEMBL document CHEMBL4346701, “Synthesis and biological evaluation of tryptophan-derived rhodanine derivatives as PTP1B inhibitors and anti-bacterial agents” (Eur J Med Chem, 2019)
In brackets after ≈: the same amount, converted by molar mass.

How the values were obtained:
Escherichia coli = assay: Antibacterial activity against Escherichia coli 1924 assessed as reduction in bacterial cell growth incubated for 24 hrs by ELISA; format: functional; settings: Escherichia coli, 1924, 24 h
In short: (§1)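 MIC determined by serial dilution in 96-well microtiter plates. Strains used were E. coli 1924 and P. aeruginosa 2742 (Gram-negative), S. mutans 3289 (Gram-positive) and the fungus C. albicans 7535. Gatifloxacin, moxifloxacin, norfloxacin and oxacillin served as antibacterial reference agents, and fluconazole as the antifungal reference.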

Staphylococcus aureus [1] = assay: Antibacterial activity against Staphylococcus aureus RN4220 assessed as reduction in bacterial cell growth incubated for 24 hrs by ELISA; format: functional; settings: RN4220, 24 h
In short: (§2)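 MICs determined by serial dilution in 96-well microtiter plates. The strain panel included Gram-positive S. aureus strains and multidrug-resistant clinical isolates. Gatifloxacin, moxifloxacin, norfloxacin and oxacillin served as antibacterial positive controls.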

Pseudomonas aeruginosa = assay: Antibacterial activity against Pseudomonas aeruginosa 2742 assessed as reduction in bacterial cell growth incubated for 24 hrs by ELISA; format: functional; settings: Pseudomonas aeruginosa, 2742, 24 h; in short: as §1
Staphylococcus aureus [2] = assay: Antibacterial activity against Quinolone-resistant Staphylococcus aureus CCARM 3519 assessed as reduction in bacterial cell growth incubated for 24 hrs by ELISA; format: functional; settings: CCARM 3519, 24 h; in short: as §2
Staphylococcus aureus [3] = assay: Antibacterial activity against Quinolone-resistant Staphylococcus aureus CCARM 3505 assessed as reduction in bacterial cell growth incubated for 24 hrs by ELISA; format: functional; settings: CCARM 3505, 24 h; in short: as §2
Staphylococcus aureus [4] = assay: Antibacterial activity against Staphylococcus aureus KCTC503 assessed as reduction in bacterial cell growth incubated for 24 hrs by ELISA; format: functional; settings: KCTC503, 24 h; in short: as §2
Staphylococcus aureus [5] = assay: Antibacterial activity against Methicillin-resistant Staphylococcus aureus CCARM 3167 assessed as reduction in bacterial cell growth incubated for 24 hrs by ELISA; format: functional; settings: CCARM 3167, 24 h; in short: as §2
Staphylococcus aureus [6] = assay: Antibacterial activity against Methicillin-resistant Staphylococcus aureus CCARM 3506 assessed as reduction in bacterial cell growth incubated for 24 hrs by ELISA; format: functional; settings: CCARM 3506, 24 h; in short: as §2
Candida albicans = assay: Antifungal activity against Candida albicans 7535 assessed as reduction in bacterial cell growth incubated for 24 hrs by ELISA; format: functional; settings: Candida albicans, 7535, 24 h; in short: as §1
Streptococcus mutans = assay: Antibacterial activity against Streptococcus mutans KCTC3289 assessed as reduction in bacterial cell growth incubated for 24 hrs by ELISA; format: functional; settings: KCTC3289, 24 h; in short: as §1
Staphylococcus aureus [7] = assay: Antibacterial activity against Staphylococcus aureus KCTC209 assessed as reduction in bacterial cell growth incubated for 24 hrs by ELISA; format: functional; settings: KCTC209, 24 h; in short: as §2
[8] = target: T1, Tyrosine-protein phosphatase non-receptor type 1 (Homo sapiens, UniProt P18031); assay: Inhibition of human recombinant GST-tagged PTP1B expressed in Escherichia coli BL21 (DE3) using pNPP as substrate measured for 2 mins by colorimetric analysis
T1 sequence (P18031 whole entry): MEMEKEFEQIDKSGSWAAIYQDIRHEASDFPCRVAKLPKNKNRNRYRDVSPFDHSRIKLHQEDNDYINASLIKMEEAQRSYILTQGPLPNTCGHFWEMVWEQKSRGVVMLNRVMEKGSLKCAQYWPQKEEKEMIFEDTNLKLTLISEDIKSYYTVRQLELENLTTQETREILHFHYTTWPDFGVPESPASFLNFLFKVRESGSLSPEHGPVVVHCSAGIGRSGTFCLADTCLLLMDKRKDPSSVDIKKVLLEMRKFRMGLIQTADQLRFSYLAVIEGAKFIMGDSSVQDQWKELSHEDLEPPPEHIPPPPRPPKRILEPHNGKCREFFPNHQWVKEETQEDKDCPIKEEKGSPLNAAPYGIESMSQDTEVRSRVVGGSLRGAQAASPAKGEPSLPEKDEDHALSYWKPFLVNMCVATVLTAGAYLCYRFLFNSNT

SMILES	MIC (Escherichia coli)	MIC (Staphylococcus aureus [1])	MIC (Pseudomonas aeruginosa)	MIC (Staphylococcus aureus [2])	MIC (Staphylococcus aureus [3])	MIC (Staphylococcus aureus [4])	MIC (Staphylococcus aureus [5])	MIC (Staphylococcus aureus [6])	MIC (Candida albicans)	MIC (Streptococcus mutans)	MIC (Staphylococcus aureus [7])	IC50 [8]
O=C(O)CN1C(=O)/C(=C/c2ccc3cc(OCc4ccc(F)cc4)ccc3c2)SC1=S	> 64 µg/mL	4 µg/mL (≈ 8.82 µM)	> 64 µg/mL	4 µg/mL (≈ 8.82 µM)	4 µg/mL (≈ 8.82 µM)	4 µg/mL (≈ 8.82 µM)	4 µg/mL (≈ 8.82 µM)	2 µg/mL (≈ 4.41 µM)	> 64 µg/mL	–	–	–
O=C(O)C(Cc1c[nH]c2ccccc12)N1C(=O)/C(=C/c2cccc(OCc3ccc(Br)cc3)c2)SC1=S (centres undefined)	8 µg/mL (≈ 13.5 µM)	2 µg/mL (≈ 3.37 µM)	> 64 µg/mL	4 µg/mL (≈ 6.74 µM)	8 µg/mL (≈ 13.5 µM)	4 µg/mL (≈ 6.74 µM)	8 µg/mL (≈ 13.5 µM)	8 µg/mL (≈ 13.5 µM)	> 64 µg/mL	4 µg/mL (≈ 6.74 µM)	4 µg/mL (≈ 6.74 µM)	2.7 µM
Cc1ccc(COc2ccc(/C=C3\SC(=S)N(C(Cc4c[nH]c5ccccc45)C(=O)O)C3=O)cc2)cc1 (centres undefined)	8 µg/mL (≈ 15.1 µM)	4 µg/mL (≈ 7.57 µM)	> 64 µg/mL	16 µg/mL (≈ 30.3 µM)	8 µg/mL (≈ 15.1 µM)	8 µg/mL (≈ 15.1 µM)	8 µg/mL (≈ 15.1 µM)	8 µg/mL (≈ 15.1 µM)	> 64 µg/mL	4 µg/mL (≈ 7.57 µM)	4 µg/mL (≈ 7.57 µM)	5.93 µM
CCn1cc(C(=O)O)c(=O)c2cc(F)c(N3CCNCC3)cc21 [NORFLOXACIN]	–	–	–	> 64 µg/mL	> 64 µg/mL	–	8 µg/mL (≈ 25.1 µM)	4 µg/mL (≈ 12.5 µM)	–	–	–	–
Cc1onc(-c2ccccc2)c1C(=O)N[C@@H]1C(=O)N2[C@@H]1SC(C)(C)[C@@H]2C(=O)O [OXACILLIN]	–	–	–	1 µg/mL (≈ 2.49 µM)	1 µg/mL (≈ 2.49 µM)	–	> 64 µg/mL	> 64 µg/mL	–	–	–	–
O=C(O)C(Cc1c[nH]c2ccccc12)N1C(=O)/C(=C/c2cccc(OCc3ccccc3)c2)SC1=S (centres undefined)	8 µg/mL (≈ 15.5 µM)	4 µg/mL (≈ 7.77 µM)	> 64 µg/mL	8 µg/mL (≈ 15.5 µM)	8 µg/mL (≈ 15.5 µM)	8 µg/mL (≈ 15.5 µM)	8 µg/mL (≈ 15.5 µM)	8 µg/mL (≈ 15.5 µM)	> 64 µg/mL	8 µg/mL (≈ 15.5 µM)	8 µg/mL (≈ 15.5 µM)	8.23 µM
O=C(O)C(Cc1c[nH]c2ccccc12)N1C(=O)/C(=C/c2ccc(OCc3ccc(Cl)cc3Cl)cc2)SC1=S (centres undefined)	8 µg/mL (≈ 13.7 µM)	4 µg/mL (≈ 6.85 µM)	> 64 µg/mL	16 µg/mL (≈ 27.4 µM)	8 µg/mL (≈ 13.7 µM)	8 µg/mL (≈ 13.7 µM)	8 µg/mL (≈ 13.7 µM)	8 µg/mL (≈ 13.7 µM)	> 64 µg/mL	8 µg/mL (≈ 13.7 µM)	4 µg/mL (≈ 6.85 µM)	3.38 µM
O=C(O)C(Cc1c[nH]c2ccccc12)N1C(=O)/C(=C/c2ccc3cc(OCc4ccccc4Cl)ccc3c2)SC1=S (centres undefined)	4 µg/mL (≈ 6.68 µM)	4 µg/mL (≈ 6.68 µM)	> 64 µg/mL	4 µg/mL (≈ 6.68 µM)	4 µg/mL (≈ 6.68 µM)	–	2 µg/mL (≈ 3.34 µM)	4 µg/mL (≈ 6.68 µM)	> 64 µg/mL	2 µg/mL (≈ 3.34 µM)	–	0.8 µM
COc1cc(/C=C2\SC(=S)N(C(Cc3c[nH]c4ccccc34)C(=O)O)C2=O)ccc1OCc1ccc(Br)cc1 (centres undefined)	8 µg/mL (≈ 12.8 µM)	4 µg/mL (≈ 6.41 µM)	> 64 µg/mL	8 µg/mL (≈ 12.8 µM)	4 µg/mL (≈ 6.41 µM)	4 µg/mL (≈ 6.41 µM)	4 µg/mL (≈ 6.41 µM)	4 µg/mL (≈ 6.41 µM)	> 64 µg/mL	8 µg/mL (≈ 12.8 µM)	4 µg/mL (≈ 6.41 µM)	3.18 µM
O=C(O)C(Cc1c[nH]c2ccccc12)N1C(=O)/C(=C/c2cccc(OCc3ccc(Cl)cc3Cl)c2)SC1=S (centres undefined)	8 µg/mL (≈ 13.7 µM)	4 µg/mL (≈ 6.85 µM)	> 64 µg/mL	4 µg/mL (≈ 6.85 µM)	4 µg/mL (≈ 6.85 µM)	8 µg/mL (≈ 13.7 µM)	8 µg/mL (≈ 13.7 µM)	8 µg/mL (≈ 13.7 µM)	> 64 µg/mL	4 µg/mL (≈ 6.85 µM)	4 µg/mL (≈ 6.85 µM)	1.7 µM
COc1c(N2C[C@@H]3CCCN[C@@H]3C2)c(F)cc2c(=O)c(C(=O)O)cn(C3CC3)c12 [MOXIFLOXACIN]	–	0.25 µg/mL (≈ 0.623 µM)	–	4 µg/mL (≈ 9.96 µM)	–	2 µg/mL (≈ 4.98 µM)	–	–	0.5 µg/mL (≈ 1.25 µM)	0.25 µg/mL (≈ 0.623 µM)	–	–
